Rev-RRE block: inhibitors of HIV-1 Rev-RRE RNA interaction; P05866; Rev peptide-RRE RNA binding, FRET; inhibition, % at 8 µM; hit rate 0.79% among 97,000; AID 704;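 active = inhibition above the screen-wide mean plus 3 SD, cut at about 35% in these data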;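 also: 0% = median DMSO wells and 100% = median Neomycin B control wells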
Target sequence (P05866 whole entry, looked up): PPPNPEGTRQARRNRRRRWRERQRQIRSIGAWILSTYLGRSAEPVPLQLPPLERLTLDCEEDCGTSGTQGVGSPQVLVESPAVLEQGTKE
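System: Cy5-labelled duplex RRE RNA binding fluorescein-labelled HIV Rev peptide; Signal: fluorescein-to-Cy5 FRET, 480 nm excitation; Also added: labelled Rev peptide; Compound: one concentration, 8 µM nominal; Buffer or medium: HEPES pH 7.5 salt buffer with EDTA; Read-out: % inhibition of FRET ratio versus controls; Schedule: 5 min preincubation and 15 min binding, 25 °C.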
EphB4 ephrin blk: EphB4-ephrin-B2 interaction antagonism; AID 720; hit rate 0.15% among 97,000; inhibition, % at 7 µM; EphB4 LBD / TNYL-RAW-Alexa532 peptide, fluorescence polarization;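 active = inhibition above the screen-wide mean inhibition plus 3 SD, cut at about 15% in these data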;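 also: 0% = DMSO wells and 100% = excess unlabeled TNYL-RAW peptide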
GALR2 antag: antagonists of human galanin receptor 2 (GALR2); inhibition, % at 4 µM; AID 828; O43603; hit rate 0.39% among 140,000; GALR2-expressing cells, antagonist mode; in the data active = inhibition above about 27%;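 also: cells stimulated with galanin 1-16 at roughly its EC80; 0% = agonist challenge control and 100% = basal control without agonist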
S1P2 ag: S1P2 (human) receptor agonism; S1P2-expressing cell line, agonist reporter read-out; activation, % at 4.5 µM; hit rate 0.46% among 97,000; AID 729; in the data active = activation above about 16%;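 also: 0% = vehicle low control and 100% = maximal reference agonist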
Target sequence (O95136 whole entry, looked up): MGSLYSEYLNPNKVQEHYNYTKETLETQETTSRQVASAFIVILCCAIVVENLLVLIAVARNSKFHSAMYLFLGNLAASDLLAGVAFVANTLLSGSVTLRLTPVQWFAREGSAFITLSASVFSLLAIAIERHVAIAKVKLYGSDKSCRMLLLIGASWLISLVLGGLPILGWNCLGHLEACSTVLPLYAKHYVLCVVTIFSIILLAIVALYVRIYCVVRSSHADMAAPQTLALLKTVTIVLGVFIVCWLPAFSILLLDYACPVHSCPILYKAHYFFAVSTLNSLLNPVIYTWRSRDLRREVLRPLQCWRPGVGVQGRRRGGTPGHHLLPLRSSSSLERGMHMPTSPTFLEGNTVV
S1P2 blocker: blocks the human S1P2 receptor; hit rate 0.21% among 97,000; inhibition, % at 5 µM; O95136; AID 736; cell-based S1P2 antagonist assay, inhibition at 5 uM; in the data active = inhibition above about 45%;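 also: CRE beta-lactamase reporter cells expressing human S1P2 stimulated with S1P; 0% = agonist at EC80 alone and 100% = agonist plus reference antagonist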
GALR2 agonist: activates the human galanin receptor 2. GALR2-expressing cells, agonist activation read-out. activation, % (no concentration beside the values). O43603. hit rate 0.48% among 140,000; in the data active = activation above about 5%, passing the limit was not always enough;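 also: 0% = vehicle buffer wells and 100% = reference agonist at full effect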
The depositor's hits bear a star; / = no result shown; [ ] = another dose, or the depositor's remark. This is a sample that favours compounds with a hit; in the whole collection about 1.7% have one here.

SMILES	Rev-RRE block	EphB4 ephrin blk	GALR2 antag	S1P2 ag	S1P2 blocker	GALR2 agonist
Nc1ccc2c3c(cccc13)CC2	46.7*	-2.0	19.7	-11.1	10.4	-0.7
Cc1ccc(C2NC(=O)c3ccccc3N2)s1 (stereo not drawn)	6.5	-1.2	10.7	-5.2	7.7	-0.2
COCCCn1c(C)nc2c(c1=O)c1nc3ccccc3nc1n2CCc1ccccc1	-3.6	-7.6	-6.5	-3.5	0.5	-2.1
Nc1nc(Br)c2c(F)cccc2c1-c1ccccc1	1.9	-7.0	-0.1	14.3	-5.2	1.6
COc1cccc(C(C#N)N2CCOCC2)c1 (stereo not drawn)	13.6	22.4*	-4.6	-2.2	3.8	-1.3
COc1cccc(/C=N/NC(=O)CN2C(=O)NC3NC(=O)NC32)c1 (stereo not drawn)	/	/	3.1	/	/	-0.6
COc1cc2c(cc1OC)C(c1cc3ccccc3oc1=O)=NC(C)(C)C2	6.4	2.1	13.4	32.8*	-58.4	-0.1
CCN(CC)c1ccc2cc(C(=O)Nc3ccccn3)c(=O)oc2c1	/	/	-5.4	/	/	19.2*
COc1ccc(N2CCN(c3ncnc4c3[nH]c3ccccc34)CC2)cc1	6.9	1.9	14.5	-2.8	62.8*	-0.4
O=C(COC(=O)c1ccccc1Nc1cccc(C(F)(F)F)c1)NCc1ccco1	6.1	-10.2	-10.2	-2.5	-34.7	-3.3
O=C(c1ccco1)[C@@H]1[C@@H]2C(=O)N(c3ccccc3)C(=O)[C@@H]2C2c3ccccc3C=CN21 (stereo partly drawn)	33.9	-4.1	-8.6	-2.9	25.5	-1.2
CCOC(=O)c1c(Nc2ccc(Cl)cc2)sc(/C=C2\C=Nc3ccccc32)c1O	40.5*	-12.2	6.7	-3.2	7.6	-2.4
C=C(C)CNC(=S)N/N=C1\CCCCc2ccccc21	/	/	5.5	/	/	6.1*
COc1ccc(S(=O)(=O)C(C#N)c2nc3ccccc3nc2N2CCCCC2)cc1 (stereo not drawn)	30.2	-1.4	18.5	-0.4	-6.6	-2.1
COc1cc2cc(C(c3nnnn3C3CCCC3)N3CCCCCC3)c(=O)[nH]c2cc1OC (stereo not drawn)	57.8*	-0.4	0.6	-5.9	13.7	-1.6
O=C1/C(=C/c2cccnc2)SC(=S)N1c1ccccc1	/	/	3.9	/	/	-1.8
CCOC(=O)c1ccccc1NC(=O)CSc1nnc(COc2ccccc2)n1CC	6.4	2.7	-7.9	-6.3	-3.7	-2.2
CN(C)c1ccc(/C=C/C(=O)c2cccc(Br)c2)cc1	130.6*[fluorescence artefact?]	1.1	5.2	-7.5	12.9	-1.5
CN(C)c1nccc(Nc2ccccc2)c1C#N	-2.0	15.7*	3.3	-3.6	-1.5	-2.4
c1ccc(Nc2ccc3c4c(cccc24)CC3)cc1	8.8	-5.4	-1.0	-1.4	-40.2	-4.1
CCN(CC)c1ccc2cc(-c3nnc(-c4ccncc4)o3)c(=O)oc2c1	142.7*[fluorescence artefact?]	4.7	-1.8	-0.7	-4.3	-1.3
Cc1ccc(S(=O)(=O)N2CCN(C(=O)CSc3ncc(C(F)(F)F)cc3Cl)CC2)cc1	5.4	-5.8	-1.8	-3.2	1.6	2.0
c1csc(-c2csc3nc(CN4CCOCC4)nc(NCc4ccc5c(c4)OCO5)c23)c1	1.1	-3.0	-1.2	-6.2	-10.9	-1.2
O=C(NCc1ccoc1)c1ccc(NC(=O)c2ccccc2Cl)cc1	-0.2	-2.6	28.7*	-12.0	11.6	-2.4
O=C(CSc1nnnn1C1CCCC1)NCc1ccccc1	3.0	2.2	-3.2	-2.6	14.9	-0.5
SMILES	Rev-RRE block	EphB4 ephrin blk	GALR2 antag	S1P2 ag	S1P2 blocker	GALR2 agonist
O=C1OCc2cccc3cccc1c23	11.5	2.0	10.3	-3.1	9.2	-0.7
CCCCn1c(/N=C/c2ccc(N(C)C)cc2)nc2ccccc21	36.5*	-12.4	5.1	-1.4	4.1	-0.3
O=C(NCCN1CCOCC1)c1csc2c1CCCC2	1.9	1.9	-17.2	-1.9	-11.7	0.5
Cc1ccc(CO/N=C\Cc2snc(Sc3ncc(C(F)(F)F)cc3Cl)c2C#N)cc1	59.6*	1.1	-11.1	-3.5	-5.2	-3.1
CCOC(=O)C1=C(CSc2nc3c(cc2C#N)CN(C)CC3)OC(N)=C(C#N)C1c1ccccc1 (stereo not drawn)	57.4*	2.2	-0.3	-5.8	-2.8	-2.7
COc1cccc(C(C)NC(=O)Nc2cccc(C(F)(F)F)c2)c1 (stereo not drawn)	20.5	-8.1	4.0	-3.3	-19.4	-1.6
CCOC(=O)c1sc(C)c2c1NC1(CCCCC1)NC2=O	5.5	-5.0	-2.0	16.6*	-44.7	18.8*
COc1ccc2cc(C(c3nnnn3C3CCCCC3)N3CCCCCC3)c3nnnn3c2c1 (stereo not drawn)	9.4	7.7	-2.3	-3.1	10.8	13.1*
Cc1ccc(-c2cc(C(=O)N3CCCc4ccccc43)c3ccccc3n2)cc1	4.3	4.5	-2.3	-3.7	-16.1	-3.1
O=C(/C=C/c1ccccc1Cl)NCc1ccccc1	4.0	15.6*	12.2	-2.9	27.1	-3.3
O=c1[nH]c2cc3c(cc2cc1C(c1nnnn1C1CCCCC1)N1CCSCC1)OCCO3 (stereo not drawn)	51.2*	1.5	3.9	-2.2	2.2	-1.5
CCOc1ccc(C(=O)Nc2cccc([N+](=O)[O-])c2)cc1Br	/	/	17.2	/	/	0.6
CN=Cc1sc2ccccc2c1O	1.2	1.1	-9.3	0.1	23.7	-1.4
O=C(CN1C(=O)NC2(CCCCC2)C1=O)Nc1ccccc1Cl	/	/	9.9	/	/	-0.8
Cn1c(=O)c2ncn(CC(=O)Nc3ccc4c5c(cccc35)CC4)c2n(C)c1=O	45.8*	7.7	-3.0	-5.7	3.3	-0.5
O=c1[nH]c(-c2ccccc2F)nc2c1sc(=S)n2Cc1ccccc1	/	/	3.4	/	/	0.9
Cc1ccc(Cn2ccc(=O)c(OCc3c(Cl)cccc3Cl)c2C)cc1	12.2	-2.5	-12.7	-4.4	-18.0	-1.9
Cc1ccc2nc3c(cc(C(N)=S)c(=N)n3CCCOC(C)C)c(=O)n2c1	59.1*	4.1	-17.1	-0.3	-2.7	2.9
Cc1ccc(C(=O)NCc2ccccc2)cc1Br	/	/	-6.6	/	/	-0.8

High-throughput results (PubChem BioAssay)
